In brackets after ≈: the same amount, converted by molar mass.
Legend:
[1] = system: Acinetobacter baumannii; experiment: Antibacterial activity against Acinetobacter baumannii ATCC 19606 after 18 to 20 hrs by broth microdilution assay; format: functional; conditions: ATCC 19606 = CIP 70.34 = JCM 6841
In short: (§1)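 Bacteria grown overnight at 37 °C with shaking in nutrient broth or Mueller-Hinton broth (MHB). Cultures were diluted 50-fold in MHB and grown 1.5–3 h to mid-log phase, then set at 5×10^5 CFU/mL final. Compounds were 2-fold serially diluted, final 32 to 0.015 µg/mL, 1% DMSO. […] Two independent experiments of n = 2 (n = 4).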

[2] = system: Pseudomonas aeruginosa; experiment: Antibacterial activity against Pseudomonas aeruginosa ATCC 27853 after 18 to 20 hrs by broth microdilution assay; format: functional; in short: as §1
[3] = system: Klebsiella pneumoniae; experiment: Antibacterial activity against multidrug-resistant Klebsiella pneumoniae ATCC 700603 after 18 to 20 hrs by broth microdilution assay; format: functional
In short: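 Strains were grown overnight at 37 °C with shaking in nutrient broth or MHB, diluted 50-fold in MHB and grown 1.5–3 h to mid-log. Compounds were 2-fold serially diluted in MHB at 32 to 0.015 µg/mL final (1% DMSO) with 5×10^5 CFU/mL. […] Two independent experiments of n = 2 (n = 4).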

[4] = system: Escherichia coli; experiment: Antibacterial activity against Escherichia coli ATCC 25922 after 18 to 20 hrs by broth microdilution assay; format: functional; in short: as §1
[5] = system: Staphylococcus aureus; experiment: Antibacterial activity against glycopeptide-intermediate resistant Staphylococcus aureus NARSA NRS17 after 18 to 20 hrs by broth microdilution assay
[6] = system: Staphylococcus aureus; experiment: Antibacterial activity against glycopeptide-intermediate/methicillin-resistant Staphylococcus aureus NARSA NRS1 after 18 to 20 hrs by broth microdilution assay
[7] = system: Staphylococcus aureus; experiment: Antibacterial activity against vancomycin-resistant Staphylococcus aureus NARSA VRS10 after 18 to 20 hrs by broth microdilution assay
[8] = system: Candida albicans; experiment: Antifungal activity against Candida albicans ATCC 90028 after 18 to 20 hrs by broth microdilution assay; format: functional
[9] = system: Cryptococcus neoformans; experiment: Antifungal activity against Cryptococcus neoformans H99 ATCC 208821 after 18 to 20 hrs by broth microdilution assay; format: functional; conditions: var. grubii H99 ATCC 208821
[10] = Cytotoxicity against HEK293 cells after 24 hrs by resazurin dye-based fluorescence analysis; format: cell-based; conditions: human
In short: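 HEK293 cells were seeded at 3000/well in DMEM with 10% FBS and attached for 24 h at 37 °C, 5% CO₂. A compound concentration series was applied for 24 h. Resazurin was added at 10 µM for 2 h and fluorescence read at ex/em 560/590. Results are average percentage of control ± SD of duplicate wells.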

[11] = Drug localization in methicillin-resistant Staphylococcus aureus subsp. aureus Rosenbach ATCC 43300 at 10 ug/ml after 20 mins by confocal microscopic analysis; format: ADME
In short: (§2)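 MRSA ATCC 43300 was grown overnight in LB broth at 37 °C with gentle shaking, then incubated 20 min at 37 °C with 10 µg/mL fluorescent compound in LB. Cells were fixed in 4% paraformaldehyde for 20 min, wet-mounted on slides and imaged by confocal microscopy.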

[12] = Drug localization in […] Escherichia coli ATCC 25922 at 10 ug/ml after 20 mins by confocal microscopic analysis; format: ADME
In short: (§3)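 E. coli ATCC 25922 was grown overnight in LB broth at 37 °C with gentle shaking. Cells were exposed to 10 µg/mL fluorescent compound in LB for 20 min at 37 °C. Localisation was imaged by confocal microscopy, including 3D rendering.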

[13] = Drug localization in peripheral region of methicillin-resistant Staphylococcus aureus subsp. aureus Rosenbach ATCC 43300 at 10 ug/ml after 20 mins by confocal microscopic analysis; format: ADME; in short: as §2
[14] = Drug localization in peripheral region of […] Escherichia coli ATCC 25922 at 10 ug/ml after 20 mins by confocal microscopic analysis; format: ADME; in short: as §3
[15] = system: Staphylococcus aureus; experiment: microbe, parasite or virus in culture; conditions: ATCC 43300
[16] = system: Streptococcus pneumoniae; experiment: microbe, parasite or virus in culture; conditions: ATCC 700677
[17] = system: Staphylococcus aureus; experiment: Antibacterial activity against methicillin-resistant Staphylococcus aureus ATCC 43300 after 20 hrs by micro-broth dilution assay; format: functional; conditions: ATCC 43300, 20 h
[18] = system: Escherichia coli; experiment: Antibacterial activity against Escherichia coli ATCC 25922 after 20 hrs by micro-broth dilution assay; format: functional; conditions: ATCC 25922, 20 h
[19] = system: Pseudomonas aeruginosa; experiment: Antibacterial activity against Pseudomonas aeruginosa ATCC 27853 after 20 hrs by micro-broth dilution assay; format: functional; conditions: ATCC 27853, 20 h
[20] = system: Pseudomonas aeruginosa; experiment: Antibacterial activity against Pseudomonas aeruginosa ATCC 27853 assessed as zone of inhibition at 50 ug/disc after 20 hrs by disk diffusion assay; format: functional; conditions: ATCC 27853, 20 h, read-out: IZ
In short: (§4)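 Disks loaded with 50 µg compound. Isolate suspensions were adjusted to 0.5 McFarland in 0.9% NaCl and swabbed onto nutrient agar plates, with zones of inhibition measured. Controls: 10 µg colistin sulphate disk, 10 µL DMSO, and a plate swabbed with saline from the dispenser.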

[21] = system: Klebsiella pneumoniae; experiment: Antibacterial activity against Klebsiella pneumoniae ATCC 13883 assessed as zone of inhibition at 50 ug/disc after 20 hrs by disk diffusion assay; format: functional; conditions: ATCC 13883, 20 h, read-out: IZ; in short: as §4
[22] = system: Staphylococcus aureus; experiment: Antibacterial activity against methicillin-resistant Staphylococcus aureus ATCC 43300 assessed as zone of inhibition at 50 ug/disc after 20 hrs by disk diffusion assay; format: functional; conditions: ATCC 43300, 20 h, read-out: IZ
In short: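 Disk diffusion, 50 µg compound per disk. Bacterial suspensions were adjusted to 0.5 McFarland in 0.9% NaCl and swabbed onto nutrient agar plates. Controls were a 10 µg colistin sulphate disk, 10 µL DMSO, and a plate swabbed with saline from the dispenser.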

[23] = system: Acinetobacter baumannii; experiment: Antibacterial activity against Acinetobacter baumannii ATCC 19606 assessed as zone of inhibition at 50 ug/disc after 20 hrs by disk diffusion assay; format: functional; conditions: ATCC 19606 = CIP 70.34 = JCM 6841, 20 h, read-out: IZ; in short: as §4
[24] = system: Enterococcus faecium; experiment: Antibacterial activity against Enterococcus faecium ATCC 700221 assessed as zone of inhibition at 50 ug/disc after 20 hrs by disk diffusion assay; format: functional; conditions: ATCC 700221, 20 h, read-out: IZ; in short: as §4

SMILES	MIC [1]	MIC [2]	MIC [3]	MIC [4]	MIC [5]	MIC [6]	MIC [7]	MIC [8]	MIC [9]	CC50 at 24 h [10]	Drug uptake [12]	MIC [15]	MIC [16]	other results
CCCNc1ccc2c3c(cccc13)C(=O)N(CCCCCCCCCCCC1O[C@@H]3[C@@H]4C[C@H]([C@@H]3O1)[C@@H](C(=O)NCCNC(=N)N)[C@@H]4C(=O)NCCNC(=N)N)C2=O.Cl.Cl (some centres undefined)	> 32 µg/mL	> 32 µg/mL	> 32 µg/mL	> 32 µg/mL	4 µg/mL	4 µg/mL	2 µg/mL	128 µg/mL	0.25 µg/mL	> 50 µg/mL	Active	1 µg/mL	1 µg/mL	Drug uptake [11]: Active; Drug uptake [13]: Active; Drug uptake [14]: Active
CCCN1C(=O)c2cccc3c(N)ccc(c23)C1=O	–	–	–	–	–	–	–	–	–	–	Active	–	–	Drug uptake [11]: Active
CCCCCCCCCCCCCCCC1O[C@@H]2[C@@H]3C[C@H]([C@@H]2O1)[C@@H](C(=O)NCCNC(=N)NCc1ccccc1)[C@@H]3C(=O)NCCNC(=N)NCc1ccccc1.Cl.Cl (some centres undefined)	> 128 µg/mL	> 128 µg/mL	> 128 µg/mL	> 128 µg/mL	0.25 µg/mL	0.5 µg/mL	0.5 µg/mL	–	–	7.8 µg/mL	–	0.25 µg/mL	1 µg/mL	–
CCCNc1ccc([N+](=O)[O-])c2nonc12	–	–	–	–	–	–	–	–	–	–	Active	–	–	Drug uptake [13]: Active
Cl.Cl.N=C(N)NCCNC(=O)[C@@H]1[C@@H]2C[C@@H]([C@@H](OCc3ccc(C(F)(F)F)cc3)[C@H]2OCc2ccc(C(F)(F)F)cc2)[C@H]1C(=O)NCCNC(=N)N	–	–	–	–	–	–	–	–	–	–	–	–	–	MIC [17]: 8 µg/mL; MIC [18]: 8 µg/mL; MIC [19]: 8 µg/mL
CCCCCCCC1O[C@@H]2[C@@H]3C[C@H]([C@@H]2O1)[C@@H](C(=O)NCCNC(=O)c1ccc(C(=O)NC(=N)N)[nH]1)[C@@H]3C(=O)NCCNC(=O)c1ccc(C(=O)NC(=N)N)[nH]1.Cl.Cl (some centres undefined)	> 128 µg/mL	> 128 µg/mL	> 128 µg/mL	> 128 µg/mL	> 128 µg/mL	> 128 µg/mL	128 µg/mL	–	–	> 100 µg/mL	–	> 128 µg/mL	> 128 µg/mL	–
CCCCCCCCCCCCCCCC1O[C@@H]2[C@@H]3C[C@H]([C@@H]2O1)[C@@H](C(=O)NCCNC(=N)N)[C@@H]3C(=O)NCCNC(=N)N.Cl.Cl (some centres undefined)	–	–	–	–	–	–	–	–	–	–	–	–	–	MIC [17]: 1 µg/mL
Cl.Cl.N=C(N)NCCNC(=O)[C@@H]1[C@@H]2C[C@@H]([C@H]3OC(CCCCCCCCCCCNc4ccc([N+](=O)[O-])c5nonc45)O[C@@H]23)[C@H]1C(=O)NCCNC(=N)N (some centres undefined)	32 µg/mL	32 µg/mL	> 32 µg/mL	8 µg/mL	1 µg/mL	4 µg/mL	0.5 µg/mL	16 µg/mL	4 µg/mL	> 50 µg/mL	Active	1 µg/mL	1 µg/mL	zone of inhibition at 50 µg/disc [20]: 9 mm; zone of inhibition at 50 µg/disc [21]: 8.5 mm; zone of inhibition at 50 µg/disc [22]: 9 mm; Drug uptake [11]: Active; Drug uptake [13]: Active; Drug uptake [14]: Active
Cl.Cl.Cl.N=C(N)NCCNC(=O)[C@@H]1[C@@H]2C[C@@H]([C@H]3OC(CCCCCCCCCCCN)O[C@@H]23)[C@H]1C(=O)NCCNC(=N)N (some centres undefined)	> 32 µg/mL	> 32 µg/mL	> 32 µg/mL	> 32 µg/mL	16 µg/mL	8 µg/mL	8 µg/mL	–	–	> 50 µg/mL	–	16 µg/mL	8 µg/mL	zone of inhibition at 50 µg/disc [23]: 12 mm; zone of inhibition at 50 µg/disc [20]: 12 mm; zone of inhibition at 50 µg/disc [21]: 14.5 mm; zone of inhibition at 50 µg/disc [22]: 14 mm
CCCCCCCC1O[C@@H]2[C@@H]3C[C@H]([C@@H]2O1)[C@@H](C(=O)NCCNC(=N)NCc1ccccc1)[C@@H]3C(=O)NCCNC(=N)NCc1ccccc1.Cl.Cl (some centres undefined)	> 32 µg/mL	32 µg/mL	> 32 µg/mL	8 µg/mL	1 µg/mL	2 µg/mL	1 µg/mL	128 µg/mL	2 µg/mL	> 50 µg/mL	–	2 µg/mL	2 µg/mL	zone of inhibition at 50 µg/disc [23]: 10 mm; zone of inhibition at 50 µg/disc [20]: 13 mm; zone of inhibition at 50 µg/disc [21]: 15 mm; zone of inhibition at 50 µg/disc [22]: 17 mm; zone of inhibition at 50 µg/disc [24]: 18 mm
OC(Cn1cncn1)(Cn1cncn1)c1ccc(F)cc1F [FLUCONAZOLE]	–	–	–	–	–	–	–	1 µg/mL (≈ 3.27 µM)	8 µg/mL (≈ 26.1 µM)	–	–	–	–	–
CC/C(=C(\c1ccccc1)c1ccc(OCCN(C)C)cc1)c1ccccc1 [TAMOXIFEN]	–	–	–	–	–	–	–	–	–	13 µg/mL (≈ 35 µM)	–	–	–	–
CN[C@H](CC(C)C)C(=O)N[C@H]1C(=O)N[C@@H](CC(N)=O)C(=O)N[C@H]2C(=O)N[C@H]3C(=O)N[C@H](C(=O)N[C@H](C(=O)O)c4cc(O)cc(O)c4-c4cc3ccc4O)[C@H](O)c3ccc(c(Cl)c3)Oc3cc2cc(c3O[C@@H]2O[C@H](CO)[C@@H](O)[C@H](O)[C@H]2O[C@H]2C[C@](C)(N)[C@H](O)[C@H](C)O2)Oc2ccc(cc2Cl)[C@H]1O [VANCOMYCIN]	–	–	–	–	–	–	> 64 µg/mL	–	–	–	–	–	1 µg/mL (≈ 0.69 µM)	–

— ChEMBL document CHEMBL4325838, “Norbornane-based cationic antimicrobial peptidomimetics targeting the bacterial membrane” (Eur J Med Chem, 2018)
